From PMC7451071 (MedChemComm, 2019)
“Also recorded” adds a separate entry of the source.

Tests used:
AT2 receptor [1] = details: cited from earlier work; for Induction of neurite outgrowth: NG108-15 cells
AT2 receptor [2] = test: Neurite outgrowth assay in NG108-15 cells; format: cell-based; details: for Function (10 nM): three days, alone, with 10 μM PD 123319 or 100 nM Ang II
Summary of the method: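 NG108-15 cells (passages 18–25; DMEM, 10% FBS, HAT, gentamycin; 37 °C, 7% CO2) plated at 3.6 × 10^4 cells/35 mm dish. They were treated once daily for three days from 24 h post-plating with 10 nM test compound (some also 100 nM). Test compound was added alone or 30 min before 100 nM Ang II; 10 μM PD 123319 was given 30 min before agonist. On day 4, phase-contrast micrographs were scored as % of ≥400 cells bearing a neurite longer than the cell body. Duplicates, three independent experiments, mean ± SEM, two-way ANOVA.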

AT2 receptor [3] = details: AT2R antagonist; cited from earlier work
AT2 receptor [4] = target: T1, AT2 receptor (Sus scrofa, UniProt A0A4X1W622); test: AT2 receptor binding, displacement of [125I]Ang II from pig uterus; details: versus compound 3
T1 sequence (A0A4X1W622 1-362): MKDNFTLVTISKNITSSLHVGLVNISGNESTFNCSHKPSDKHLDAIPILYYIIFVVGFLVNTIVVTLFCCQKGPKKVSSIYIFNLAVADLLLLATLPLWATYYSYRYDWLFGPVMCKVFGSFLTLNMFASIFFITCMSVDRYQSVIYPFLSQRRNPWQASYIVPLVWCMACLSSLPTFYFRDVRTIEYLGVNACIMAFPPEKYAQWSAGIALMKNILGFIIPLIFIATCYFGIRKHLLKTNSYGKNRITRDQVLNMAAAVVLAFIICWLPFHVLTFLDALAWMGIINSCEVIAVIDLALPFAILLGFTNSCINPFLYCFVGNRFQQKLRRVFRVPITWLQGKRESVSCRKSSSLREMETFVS

p42/p44mapk pathway = details: cited from earlier work

Question: For “Ang II: hypertensive octapeptide angiotensin II”, which “Induction of neurite outgrowth” value (AT2 receptor [1]) is on record?
Answer: induces neurite outgrowth

Question: For CCCCOC(=O)NS(=O)(=O)c1cc2c(cc1-c1cccc(Cn3ccnc3)c1)CCC2C(C)C (centres unmarked) [Compound 10b, N-(Butoxycarbonyl)-5-[3-(imidazol-1-yl)-methylphenyl]-1-isopropylindan-6-sulfonamide], which “Function (10 nM)” value (AT2 receptor [2]; 10 nM, NG108-15 cells) is on record?
Answer: agonistic effect; also recorded: Agonist

Question: For CCCCOC(=O)NS(=O)(=O)c1cc2c(cc1-c1ccc(Cn3ccnc3)cc1)CCC2C(C)C (centres unmarked) [Compound 9b, N-(Butoxycarbonyl)-5-[4-(imidazol-1-yl)-methylphenyl]-1-isopropylindan-6-sulfonamide], which “Function (10 nM)” value (AT2 receptor [2]; 10 nM, NG108-15 cells) is on record?
Answer: agonistic properties; also recorded: Agonist

Question: Which “Function (10 nM)” value (AT2 receptor [2]; 10 nM, NG108-15 cells) does the source give for CCCCOC(=O)NS(=O)(=O)c1cc2c(cc1-c1cccc(Cn3ccnc3)c1)CCC2C(C)C (centres unmarked) [Compound 10a, N-(Butoxycarbonyl)-5-[3-(imidazol-1-yl)-methylphenyl]-1-isopropylindan-6-sulfonamide] here?
Answer: Antagonist

Question: For CCCCOC(=O)NS(=O)(=O)c1ccc2c(c1-c1cccc(Cn3ccnc3)c1)CCC2C(C)C (centres unmarked) [Compound 8b, N-(Butoxycarbonyl)-4-[3-(imidazol-1-yl)-methylphenyl]-1-isopropylindan-5-sulfonamide], which “Function (10 nM)” value (AT2 receptor [2]; 10 nM, NG108-15 cells) is on record?
Answer: Antagonist

Question: With Cc1cc(Cn2cnc3c2C[C@@H](C(=O)O)N(C(=O)C(c2ccccc2)c2ccccc2)C3)ccc1N(C)C [PD 123319, reference compound] as the molecule, how does the “Effect of co-incubation on induced neurite outgrowth” value (AT2 receptor [2]; 10 μM PD 123319 co-incubated with agonists) read?
Answer: reduced the induced neurite outgrowth

Question: And the “Morphology on treatment alone” value (AT2 receptor [2]; PD 123319 alone, data not shown)?
Answer: did not alter the morphology compared to untreated cells

Question: And the IC50 (AT2 receptor [3])?
Answer: 34 nM

Question: Which “Induction of neurite outgrowth” value (AT2 receptor [1]) does the source give for “Nα-nicotinoyl-Tyr-(Nα-Cbz-Arg)-Lys-His-Pro-Ile [CGP-42112]” here?
Answer: induces neurite outgrowth

Question: Which results are given for CCCCOC(=O)NS(=O)(=O)c1ccc2c(c1-c1ccc(Cn3ccnc3)cc1)CCC2C(C)C (centres unmarked) [Compound 7a, N-(Butoxycarbonyl)-4-[4-(imidazol-1-yl)-methylphenyl]-1-isopropylindan-5-sulfonamide]?
Answer: Degree of neurite outgrowth induced (AT2 receptor [2]; 10 nM, NG108-15 cells): highest degree of neurite outgrowth among this set of compounds; Function (10 nM) (AT2 receptor [2]; 10 nM, NG108-15 cells): strong agonistic effect; also recorded: Agonist; Loss in affinity compared to non rigidified analogue 3 (AT2 receptor [4]): ~200 times

Question: Which “Function (10 nM)” value (AT2 receptor [2]; 10 nM, NG108-15 cells) does the source give for CCCCOC(=O)NS(=O)(=O)c1cc2c(cc1-c1ccc(Cn3ccnc3)cc1)CCC2C(C)C (centres unmarked) [Compound 9a, N-(Butoxycarbonyl)-5-[4-(imidazol-1-yl)-methylphenyl]-1-isopropylindan-6-sulfonamide] here?
Answer: agonistic properties; also recorded: Agonist

Question: With CCCCOC(=O)NS(=O)(=O)c1ccc2c(c1-c1ccc(Cn3ccnc3)cc1)CCC2C(C)C (centres unmarked) [Compound 7b, N-(Butoxycarbonyl)-4-[4-(imidazol-1-yl)-methylphenyl]-1-isopropylindan-5-sulfonamide] as the molecule, how does the “Function (10 nM)” value (AT2 receptor [2]; 10 nM, NG108-15 cells) read?
Answer: antagonism; also recorded: Antagonist

Question: What does the source list for CC(C)(C)c1cc(C=C(C#N)C(N)=S)cc(C(C)(C)C)c1O [AG879, α-cyano-(3,5-di-t-butyl-4-hydroxy)thiocinnamide]?
Answer: Inhibition of the p42/p44mapk pathway (p42/p44mapk pathway): only partially inhibits; Effect on neurite outgrowth (inhibition) (AT2 receptor [1]): total

Question: With CCCCOC(=O)NS(=O)(=O)c1ccc2c(c1-c1cccc(Cn3ccnc3)c1)CCC2C(C)C (centres unmarked) [Compound 8a, N-(Butoxycarbonyl)-4-[3-(imidazol-1-yl)-methylphenyl]-1-isopropylindan-5-sulfonamide] as the molecule, how does the “Function (10 nM)” value (AT2 receptor [2]; 10 nM, NG108-15 cells) read?
Answer: Antagonist
